≈ marks a conversion by molar mass, not a printed value.
Key:
[1] = test system: Mycobacterium tuberculosis; experiment: Antimycobacterial activity against Mycobacterium tuberculosis CNCTC My 331/88 after 14 days; assay type: functional; conditions: CNCTC My 331/88, 336 h
Summary of the method: (§1)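 Broth dilution in Sula semisynthetic medium, compounds added as DMSO solutions at 250, 125, 62, 32, 16, 8, 4, 2 and 1. Strains came from the Czech National Collection of Type Cultures; the M. tuberculosis inoculum was diluted 10^-3. Cultures were incubated at 37 °C, and MIC was read after 7, 14 and 21 days.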

[2] = test system: Mycobacterium tuberculosis; experiment: Antimycobacterial activity against Mycobacterium tuberculosis CNCTC My 331/88 after 21 days; assay type: functional; conditions: CNCTC My 331/88, 504 h; summary of the method: as §1
[3] = test system: Mycobacterium avium; experiment: Antimycobacterial activity against Mycobacterium avium CNCTC My 330/88 after 14 days; assay type: functional; conditions: CNCTC My 330/88, 336 h; summary of the method: as §1
[4] = test system: Mycobacterium avium; experiment: Antimycobacterial activity against Mycobacterium avium CNCTC My 330/88 after 21 days; assay type: functional; conditions: CNCTC My 330/88, 504 h; summary of the method: as §1
[5] = test system: Mycobacterium kansasii; experiment: Antimycobacterial activity against Mycobacterium kansasii CNCTC My 235/80 after 7 days; assay type: functional; conditions: CNCTC My 235/80, 168 h
Summary of the method: (§2)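 Compounds were added as DMSO solutions to Sula semisynthetic medium at 250, 125, 62, 32, 16, 8, 4, 2 and 1 µmol/L. Two M. kansasii strains were used: CNCTC My 235/80 and clinical isolate 6509/96, each with strain dilution 10^-4. Incubation was at 37 °C, and MIC was read at 7, 14 and 21 days.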

[6] = test system: Mycobacterium kansasii; experiment: Antimycobacterial activity against Mycobacterium kansasii CNCTC My 235/80 after 14 days; assay type: functional; conditions: CNCTC My 235/80, 336 h; summary of the method: as §2
[7] = test system: Mycobacterium kansasii; experiment: Antimycobacterial activity against Mycobacterium kansasii CNCTC My 235/80 after 21 days; assay type: functional; conditions: CNCTC My 235/80, 504 h; summary of the method: as §2
[8] = test system: Mycobacterium kansasii; experiment: Antimycobacterial activity against Mycobacterium kansasii isolate 6509/96 after 7 days; assay type: functional; conditions: isolate 6509/96, 168 h; summary of the method: as §2
[9] = test system: Mycobacterium kansasii; experiment: Antimycobacterial activity against Mycobacterium kansasii isolate 6509/96 after 14 days; assay type: functional; conditions: isolate 6509/96, 336 h; summary of the method: as §2
[10] = test system: Mycobacterium kansasii; experiment: Antimycobacterial activity against Mycobacterium kansasii isolate 6509/96 after 21 days; assay type: functional; conditions: isolate 6509/96, 504 h; summary of the method: as §2
[11] = Lipophilicity, log K by HPLC; assay type: physicochemical
Summary of the method: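 Capacity factors k were measured by RP-HPLC and log k was calculated from them.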

| Structure (SMILES) | MIC [1] | MIC [2] | MIC [3] | MIC [4] | MIC [5] | MIC [6] | MIC [7] | MIC [8] | MIC [9] | MIC [10] | log K [11] |
| --- | --- | --- | --- | --- | --- | --- | --- | --- | --- | --- | --- |
| O=C(N[C@H](Cc1ccccc1)C(=O)Oc1ccc(Cl)cc1C(=O)Nc1ccc(Cl)cc1)OCc1ccccc1 | 4 µM (≈ 2.25 µg/mL) | 4 µM (≈ 2.25 µg/mL) | 16 µM (≈ 9.01 µg/mL) | 16 µM (≈ 9.01 µg/mL) | 8 µM (≈ 4.51 µg/mL) | 8 µM (≈ 4.51 µg/mL) | 8 µM (≈ 4.51 µg/mL) | 8 µM (≈ 4.51 µg/mL) | 8 µM (≈ 4.51 µg/mL) | 16 µM (≈ 9.01 µg/mL) | 1.0678 |
| CC(C)[C@H](NC(=O)OCc1ccccc1)C(=O)Oc1ccc(Cl)cc1C(=O)Nc1cccc(Cl)c1 | 4 µM (≈ 2.06 µg/mL) | 4 µM (≈ 2.06 µg/mL) | 16 µM (≈ 8.25 µg/mL) | 16 µM (≈ 8.25 µg/mL) | 8 µM (≈ 4.12 µg/mL) | 16 µM (≈ 8.25 µg/mL) | 16 µM (≈ 8.25 µg/mL) | 8 µM (≈ 4.12 µg/mL) | 16 µM (≈ 8.25 µg/mL) | 16 µM (≈ 8.25 µg/mL) | 0.8972 |
| C[C@H](NC(=O)OCc1ccccc1)C(=O)Oc1ccc(Cl)cc1C(=O)Nc1cccc(Cl)c1 | 4 µM (≈ 1.95 µg/mL) | 8 µM (≈ 3.9 µg/mL) | 32 µM (≈ 15.6 µg/mL) | 62.5 µM (≈ 30.5 µg/mL) | 16 µM (≈ 7.8 µg/mL) | 16 µM (≈ 7.8 µg/mL) | 16 µM (≈ 7.8 µg/mL) | 8 µM (≈ 3.9 µg/mL) | 16 µM (≈ 7.8 µg/mL) | 16 µM (≈ 7.8 µg/mL) | 0.6995 |
| C[C@@H](NC(=O)OCc1ccccc1)C(=O)Oc1ccc(Cl)cc1C(=O)Nc1ccc(Br)cc1 | 2 µM (≈ 1.06 µg/mL) | 4 µM (≈ 2.13 µg/mL) | 16 µM (≈ 8.51 µg/mL) | 16 µM (≈ 8.51 µg/mL) | 4 µM (≈ 2.13 µg/mL) | 8 µM (≈ 4.25 µg/mL) | 8 µM (≈ 4.25 µg/mL) | 8 µM (≈ 4.25 µg/mL) | 16 µM (≈ 8.51 µg/mL) | 16 µM (≈ 8.51 µg/mL) | 0.7527 |
| CC(C)[C@H](NC(=O)OCc1ccccc1)C(=O)Oc1ccc(Cl)cc1C(=O)Nc1ccc(Cl)c(Cl)c1 | 2 µM (≈ 1.1 µg/mL) | 4 µM (≈ 2.2 µg/mL) | 16 µM (≈ 8.8 µg/mL) | 32 µM (≈ 17.6 µg/mL) | 4 µM (≈ 2.2 µg/mL) | 4 µM (≈ 2.2 µg/mL) | 8 µM (≈ 4.4 µg/mL) | 8 µM (≈ 4.4 µg/mL) | 8 µM (≈ 4.4 µg/mL) | 8 µM (≈ 4.4 µg/mL) | 1.1567 |
| O=C(CNC(=O)OCc1ccccc1)Oc1ccc(Cl)cc1C(=O)Nc1cccc(Cl)c1 | 4 µM (≈ 1.89 µg/mL) | 8 µM (≈ 3.79 µg/mL) | 16 µM (≈ 7.57 µg/mL) | 32 µM (≈ 15.1 µg/mL) | 16 µM (≈ 7.57 µg/mL) | 16 µM (≈ 7.57 µg/mL) | 16 µM (≈ 7.57 µg/mL) | 8 µM (≈ 3.79 µg/mL) | 16 µM (≈ 7.57 µg/mL) | 16 µM (≈ 7.57 µg/mL) | 0.6119 |
| C[C@H](NC(=O)OCc1ccccc1)C(=O)Oc1cc(Cl)ccc1C(=O)Nc1ccc(Cl)cc1 | 4 µM (≈ 1.95 µg/mL) | 8 µM (≈ 3.9 µg/mL) | 16 µM (≈ 7.8 µg/mL) | 16 µM (≈ 7.8 µg/mL) | 4 µM (≈ 1.95 µg/mL) | 8 µM (≈ 3.9 µg/mL) | 8 µM (≈ 3.9 µg/mL) | 8 µM (≈ 3.9 µg/mL) | 8 µM (≈ 3.9 µg/mL) | 16 µM (≈ 7.8 µg/mL) | 0.6337 |
| CC(C)[C@@H](NC(=O)OCc1ccccc1)C(=O)Oc1ccc(Cl)cc1C(=O)Nc1cccc(Cl)c1 | 8 µM (≈ 4.12 µg/mL) | 8 µM (≈ 4.12 µg/mL) | 32 µM (≈ 16.5 µg/mL) | 32 µM (≈ 16.5 µg/mL) | 8 µM (≈ 4.12 µg/mL) | 16 µM (≈ 8.25 µg/mL) | 16 µM (≈ 8.25 µg/mL) | 8 µM (≈ 4.12 µg/mL) | 16 µM (≈ 8.25 µg/mL) | 16 µM (≈ 8.25 µg/mL) | 0.8954 |
| O=C(N[C@@H](Cc1ccccc1)C(=O)Oc1ccc(Cl)cc1C(=O)Nc1ccc(Cl)c(Cl)c1)OCc1ccccc1 | 2 µM (≈ 1.2 µg/mL) | 2 µM (≈ 1.2 µg/mL) | 16 µM (≈ 9.57 µg/mL) | 32 µM (≈ 19.1 µg/mL) | 4 µM (≈ 2.39 µg/mL) | 4 µM (≈ 2.39 µg/mL) | 8 µM (≈ 4.78 µg/mL) | 8 µM (≈ 4.78 µg/mL) | 8 µM (≈ 4.78 µg/mL) | 8 µM (≈ 4.78 µg/mL) | 1.3056 |
| CC(C)[C@@H](NC(=O)OCc1ccccc1)C(=O)Oc1ccc(Cl)cc1C(=O)Nc1ccc(Cl)c(Cl)c1 | 2 µM (≈ 1.1 µg/mL) | 4 µM (≈ 2.2 µg/mL) | 16 µM (≈ 8.8 µg/mL) | 16 µM (≈ 8.8 µg/mL) | 4 µM (≈ 2.2 µg/mL) | 4 µM (≈ 2.2 µg/mL) | 8 µM (≈ 4.4 µg/mL) | 8 µM (≈ 4.4 µg/mL) | 8 µM (≈ 4.4 µg/mL) | 16 µM (≈ 8.8 µg/mL) | 1.1559 |
| C[C@H](NC(=O)OCc1ccccc1)C(=O)Oc1ccc(Cl)cc1C(=O)Nc1ccc(Cl)c(Cl)c1 | 2 µM (≈ 1.04 µg/mL) | 4 µM (≈ 2.09 µg/mL) | 16 µM (≈ 8.35 µg/mL) | 32 µM (≈ 16.7 µg/mL) | 4 µM (≈ 2.09 µg/mL) | 4 µM (≈ 2.09 µg/mL) | 8 µM (≈ 4.17 µg/mL) | 8 µM (≈ 4.17 µg/mL) | 16 µM (≈ 8.35 µg/mL) | 16 µM (≈ 8.35 µg/mL) | 0.9408 |
| C[C@@H](NC(=O)OCc1ccccc1)C(=O)Oc1ccc(Cl)cc1C(=O)Nc1ccc(Cl)c(Cl)c1 | 2 µM (≈ 1.04 µg/mL) | 4 µM (≈ 2.09 µg/mL) | 16 µM (≈ 8.35 µg/mL) | 32 µM (≈ 16.7 µg/mL) | 8 µM (≈ 4.17 µg/mL) | 8 µM (≈ 4.17 µg/mL) | 16 µM (≈ 8.35 µg/mL) | 4 µM (≈ 2.09 µg/mL) | 8 µM (≈ 4.17 µg/mL) | 8 µM (≈ 4.17 µg/mL) | 0.938 |
| C[C@@H](NC(=O)OCc1ccccc1)C(=O)Oc1ccc(Cl)cc1C(=O)Nc1cccc(Cl)c1 | 8 µM (≈ 3.9 µg/mL) | 8 µM (≈ 3.9 µg/mL) | 32 µM (≈ 15.6 µg/mL) | 32 µM (≈ 15.6 µg/mL) | 16 µM (≈ 7.8 µg/mL) | 16 µM (≈ 7.8 µg/mL) | 16 µM (≈ 7.8 µg/mL) | 8 µM (≈ 3.9 µg/mL) | 16 µM (≈ 7.8 µg/mL) | 16 µM (≈ 7.8 µg/mL) | 0.699 |
| CC(C)[C@@H](NC(=O)OCc1ccccc1)C(=O)Oc1ccc(Cl)cc1C(=O)Nc1ccc(Cl)cc1 | 4 µM (≈ 2.06 µg/mL) | 4 µM (≈ 2.06 µg/mL) | 16 µM (≈ 8.25 µg/mL) | 16 µM (≈ 8.25 µg/mL) | 8 µM (≈ 4.12 µg/mL) | 8 µM (≈ 4.12 µg/mL) | 16 µM (≈ 8.25 µg/mL) | 8 µM (≈ 4.12 µg/mL) | 8 µM (≈ 4.12 µg/mL) | 16 µM (≈ 8.25 µg/mL) | 0.9421 |
| O=C(N[C@@H](Cc1ccccc1)C(=O)Oc1ccc(Cl)cc1C(=O)Nc1ccc(Br)cc1)OCc1ccccc1 | 4 µM (≈ 2.43 µg/mL) | 8 µM (≈ 4.86 µg/mL) | 16 µM (≈ 9.73 µg/mL) | 16 µM (≈ 9.73 µg/mL) | 4 µM (≈ 2.43 µg/mL) | 8 µM (≈ 4.86 µg/mL) | 8 µM (≈ 4.86 µg/mL) | 16 µM (≈ 9.73 µg/mL) | 16 µM (≈ 9.73 µg/mL) | 16 µM (≈ 9.73 µg/mL) | 1.1258 |
| O=C(N[C@H](Cc1ccccc1)C(=O)Oc1ccc(Cl)cc1C(=O)Nc1cccc(Cl)c1)OCc1ccccc1 | 4 µM (≈ 2.25 µg/mL) | 4 µM (≈ 2.25 µg/mL) | 16 µM (≈ 9.01 µg/mL) | 32 µM (≈ 18 µg/mL) | 8 µM (≈ 4.51 µg/mL) | 16 µM (≈ 9.01 µg/mL) | 16 µM (≈ 9.01 µg/mL) | 8 µM (≈ 4.51 µg/mL) | 16 µM (≈ 9.01 µg/mL) | 16 µM (≈ 9.01 µg/mL) | 1.0476 |
| O=C(N[C@@H](Cc1ccccc1)C(=O)Oc1ccc(Cl)cc1C(=O)Nc1cccc(Cl)c1)OCc1ccccc1 | 16 µM (≈ 9.01 µg/mL) | 16 µM (≈ 9.01 µg/mL) | 32 µM (≈ 18 µg/mL) | 62.5 µM (≈ 35.2 µg/mL) | 32 µM (≈ 18 µg/mL) | 32 µM (≈ 18 µg/mL) | 32 µM (≈ 18 µg/mL) | 32 µM (≈ 18 µg/mL) | 32 µM (≈ 18 µg/mL) | 32 µM (≈ 18 µg/mL) | 1.0465 |

Source: ChEMBL document CHEMBL1136894, “New antituberculotics originated from salicylanilides with promising in vitro activity against atypical mycobacterial strains” (Bioorg Med Chem, 2009)
